Assays:
Jurkat [1] = assay: Cytotoxicity against human Jurkat cells assessed as cell viability at 1 uM after 24 hrs by MTT assay relative to control; format: functional; settings: read-out: Activity
In short: (§1)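 Jurkat T-cell leukaemia line grown in RPMI 1640 with 10% FBS, 2 mM L-glutamine and gentamycin at 37 °C, 5% CO2, kept in log phase. Compounds were dissolved in DMSO and applied for 24 h. Cells were washed in HEPES-buffered medium (pH 7.4) and given MTT at 0.5 mg/mL for 45 min at 37 °C. Formazan was dissolved in DMSO and read at 570 nm. Viability is % of control, from three independent measurements.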

[2] = Cytotoxicity against HSF cells assessed as cell viability at 50 uM after 24 hrs by MTT assay relative to control; format: cell-based; settings: human, read-out: Activity
In short: (§2)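 Normal human skin fibroblasts (HSF, primary line) were exposed to DMSO-dissolved compound for 24 h. Viability was read by MTT tetrazolium reduction and expressed against untreated control set at 100%.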

[3] = Cytotoxicity against HSF cells assessed as cell viability at 1 uM after 24 hrs by MTT assay relative to control; format: cell-based; settings: human, read-out: Activity; in short: as §2
Jurkat [4] = assay: Cytotoxicity against human Jurkat cells assessed as cell viability at 100 uM after 24 hrs by MTT assay relative to control; format: functional; settings: read-out: Activity; in short: as §1
Jurkat [5] = assay: Cytotoxicity against human Jurkat cells assessed as cell viability at 50 uM after 24 hrs by MTT assay relative to control; format: functional; settings: read-out: Activity; in short: as §1
[6] = Cytotoxicity against HSF cells assessed as cell viability at 100 uM after 24 hrs by MTT assay relative to control; format: cell-based; settings: human, read-out: Activity; in short: as §2
[7] = Growth inhibition of HSF cells assessed as BrdU incorporation at 36.7 uM after 72 hrs by spectrophotometry; format: cell-based; settings: human, read-out: GI
In short: (§3)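 Cells were seeded at 10⁴ cells/mL and preincubated. Compounds were dissolved in DMSO and added at two fixed concentrations, then incubated for 72 h. End-point was BrdU labelling with ELISA detection, read spectrophotometrically. Result is % growth inhibition versus untreated controls. Triplicates.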

SiHa [8] = assay: Growth inhibition of human SiHa cells assessed as BrdU incorporation after 72 hrs by spectrophotometry; format: functional, cell-based
In short: (§4)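 Cancer cells were seeded at 10⁴ cells/mL, preincubated, then exposed for 72 h to DMSO-dissolved compound. Growth was read by BrdU labelling with ELISA spectrophotometry. IC50 was taken from 72 h dose–survival curves. Triplicates.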

[9] = Growth inhibition of african green monkey Vero cells assessed as BrdU incorporation at 183.6 uM after 72 hrs by spectrophotometry; format: cell-based; settings: chlorocebus sabaeus, read-out: GI; in short: as §3
[10] = Growth inhibition of human LS180 cells assessed as BrdU incorporation at 183.6 uM after 72 hrs by spectrophotometry; format: functional; settings: LS180, 72 h, read-out: GI; in short: as §3
[11] = Growth inhibition of HSF cells assessed as BrdU incorporation at 183.6 uM after 72 hrs by spectrophotometry; format: cell-based; settings: human, read-out: GI; in short: as §3
Jurkat [12] = assay: Cytotoxicity against human Jurkat cells assessed as decrease in cell viability after 24 hrs by MTT assay; format: functional, cell-based
In short: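 Jurkat cells grown in RPMI 1640/10% FBS at 37 °C, 5% CO2, with 24 h exposure to DMSO-dissolved compound. Read-out was MTT reduction: 0.5 mg/mL in HEPES-buffered medium for 45 min, formazan in DMSO, absorbance at 570 nm. IC50 was taken from 24 h dose–survival curves.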

SiHa [13] = assay: Growth inhibition of human SiHa cells assessed as BrdU incorporation at 36.7 uM after 72 hrs by spectrophotometry; format: functional; settings: read-out: GI; in short: as §3
T47D [14] = assay: Growth inhibition of human T47D cells assessed as BrdU incorporation at 36.7 uM after 72 hrs by spectrophotometry; format: functional; settings: read-out: GI
In short: (§5)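 Each cell line was seeded at 10⁴ cells per mL and preincubated. Test agents were dissolved in DMSO, added at two examined concentrations (10 and 50 per mL by mass), and incubated for 72 h. The end-point was BrdU labeling and detection kit III read on an ELISA reader. Percent growth inhibition was calculated against untreated controls, in triplicate.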

T47D [15] = assay: Growth inhibition of human T47D cells assessed as BrdU incorporation at 183.6 uM after 72 hrs by spectrophotometry; format: functional; settings: read-out: GI; in short: as §5
Vero = assay: Growth inhibition of african green monkey Vero cells assessed as BrdU incorporation at 36.7 uM after 72 hrs by spectrophotometry; format: cell-based; settings: chlorocebus sabaeus; in short: as §3
T47D [16] = assay: Growth inhibition of human T47D cells assessed as BrdU incorporation after 72 hrs by spectrophotometry; format: functional, cell-based; in short: as §4
[17] = Growth inhibition of human LS180 cells assessed as BrdU incorporation after 72 hrs by spectrophotometry; format: functional, cell-based; settings: LS180, 72 h; in short: as §4
Mus musculus = assay: Neurotoxicity in ip dosed Swiss albino mouse assessed as impair in motor coordination at 0.1 LD50 concentration by rotarod test; format: toxicity, organism-based; settings: in vivo
In short: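 Male Albino Swiss mice (20-25 g), housed 8-10 per cage at 20 ± 1 °C on a 12/12 h light-dark cycle with food and water ad libitum. Randomized groups of 10. Compound given i.p. as a suspension in 3% Tween 80 at 10 mL kg^-1; controls received the same volume of vehicle. Tests run 8 a.m.-3 p.m.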

[18] = Growth inhibition of human LS180 cells assessed as BrdU incorporation at 36.7 uM after 72 hrs by spectrophotometry; format: functional; settings: LS180, 72 h, read-out: GI; in short: as §3
SiHa [19] = assay: Growth inhibition of human SiHa cells assessed as BrdU incorporation at 183.6 uM after 72 hrs by spectrophotometry; format: functional; settings: read-out: GI; in short: as §3

SMILES	viability at 1 µM (Jurkat [1]) [%]	viability at 24 h, 50 µM [2] [%]	viability at 24 h, 1 µM [3] [%]	viability at 100 µM (Jurkat [4]) [%]	viability at 50 µM (Jurkat [5]) [%]	viability at 24 h, 100 µM [6] [%]	IC50 (SiHa [8]) [µM]	IC50 (Jurkat [12]) [µM]	IC50 (T47D [16]) [µM]	IC50 [17] [µM]	Activity (Mus musculus)	further results
CCOC(=O)c1nnc2n(c1=O)CCN2c1ccccc1	82	98.1	91.6	105	103	77.1	–	–	–	–	–	–
NNC(=O)c1nnc2n(c1=O)CCN2c1ccccc1	89	83	82	33	82	82	> 100	85.5	> 100	> 100	Non-toxic	inhibition at 72 h, 36.7 µM [7]: 16%; inhibition at 72 h, 183.6 µM [9]: 0%; inhibition of growth at 183.6 µM [10]: 15%; inhibition at 72 h, 183.6 µM [11]: 20%; inhibition of growth at 36.7 µM (SiHa [13]): 0%; inhibition of growth at 36.7 µM (T47D [14]): 4%; inhibition of growth at 183.6 µM (T47D [15]): 9%; growth inhibition (GI) (Vero): 2%; inhibition of growth at 36.7 µM [18]: 0%; inhibition of growth at 183.6 µM (SiHa [19]): 0%
CCOC(=O)c1nnc2n(c1=O)CCN2c1ccc(Cl)c(Cl)c1	91	84	102	23	28	85	> 100	32.2	> 100	> 100	Non-toxic	–

From ChEMBL document CHEMBL1141657, “Synthesis, structure elucidation and identification of antitumoural properties of novel fused 1,2,4-triazine aryl derivatives” (Eur J Med Chem, 2008)
